This note sets out measurements from ChEMBL document CHEMBL1129963, “Sulfonimidamide analogs of oncolytic sulfonylureas” (J Med Chem, 1997).

For orientation: IC50 means the point on the concentration scale where inhibition reaches its midpoint. Broadly, the inhibition in vivo is how much of the control response was suppressed. Lower therefore signals little suppression. The Inhibition is the drop in the measured response relative to a control, in per cent. A lower Inhibition goes with a response near the control.

≈ marks a conversion by molar mass, not a printed value.

The test system of data set [1] is Mus musculus. The experiment in a line: In vivo antitumor activity of compound against subaxillary implanted 6C3HED lymphosarcoma implanted in C3H mice at a dose of 150 mg/kg administered perorally twice daily for a period of 8 days; Toxic. The format is functional, organism-based. More on the design: dose 150 mg/kg. The gist of the method: (§1)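 6C3HED lymphosarcoma was carried in C3H mice. Compound was dosed at the stated route and schedule for 8 days (daily, twice daily, or days 1, 3, 5, 7) and tumor growth inhibition was scored against controls. The table value is the lowest dose giving >80% inhibition, or the highest dose tested. Deaths per group were recorded.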

The subject of data set [2] is Mus musculus. Description: In vivo antitumor activity of compound against subaxillary implanted 6C3HED lymphosarcoma implanted in C3H mice at a dose of 25 mg/kg administered perorally twice daily for a period of 8 days. Format: functional. Conditions: route oral. The gist of the method: (§2)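 Oral dosing twice daily for 8 days in C3H mice bearing 6C3HED lymphosarcoma. Read-out is percent tumor growth inhibition relative to controls, with deaths per group also recorded. The full in vivo protocol is given in an earlier report.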

Data set [3] deals with CCRF-CEM. Description: In vitro cytotoxicity against CCRF-CEM cells. Format: functional, cell-based. Conditions: Homo sapiens. The gist of the method:
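CCRF-CEM cells were grown in culture for 72 h with compound. The value is the concentration that inhibited growth to 50% of control growth.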

Data set [4] concerns Mus musculus. Description: In vivo antitumor activity of compound against subaxillary implanted 6C3HED lymphosarcoma implanted in C3H mice at a dose of 25 mg/kg administered perorally daily for a period of 8 days. The format is functional. Conditions: 192 h, route oral. The method in brief:
as §1

A short description of data set [5]: % dose converted to 2-amino-5-chlorophenyl sulfate. Format: ADME. The method in brief: (§3)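 Groups of two to four mice received single 100 mg/kg oral doses of each compound. Urine was pooled over 0-24 h, and the 2-amino-5-chlorophenyl sulfate excreted in 24 h per mouse was quantified as the marker of p-chloroaniline release.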
The subject of data set [6] is Mus musculus. The experiment in a line: (§4) In vivo antitumor activity of compound against subaxillary implanted 6C3HED lymphosarcoma implanted in C3H mice at a dose of 75 mg/kg administered perorally twice daily for a period of 8 days. Format: functional. To be noted: route oral. The method in brief:
as §2

Data set [7] deals with Mus musculus. Description: In vivo antitumor activity against subaxillary implanted 6C3HED lymphosarcoma implanted in C3H mice at a dose of 150 mg/kg administered perorally twice daily for a period of 8 days. The format is functional. Conditions: route oral, 150 mg/kg. The gist of the method: as §1
A short description of data set [8]: Metabolic breakdown to the o-sulfate of p-chloroaniline (2-amino-5-chlorophenyl sulfate) by giving 100 mg/kg oral doses of the compound. More on the design: dose 100 mg/kg, route oral. Format: ADME, organism-based. To be noted: in vivo. The method in brief:
as §3

Data set [9] is described as follows: % dose converted to 4-(S-amino-N-{[(4-chlorophenyl)amino]carbonyl}sulfonimidoyl)benzoic acid (compound 41). Format: ADME.
In data set [10] the test system is Mus musculus. Described as §4. Format: functional. Conditions: 192 h, route oral. The gist of the method:
as §1

The test system of data set [11] is Mus musculus. Description: In vivo antitumor activity of compound against subaxillary implanted 6C3HED lymphosarcoma implanted in C3H mice at a dose of 150 mg/kg administered perorally daily for a period of 8 days. The format is functional. To be noted: 192 h, route oral. The method in brief: as §1
In data set [12] the test system is Mus musculus. Description: In vivo antitumor activity of compound against subaxillary implanted 6C3HED lymphosarcoma implanted in C3H mice at a dose of 4.0 mg/kg administered intraperitoneally twice daily for a period of 8 days. Conditions: ip, 192 h, route intraperitoneal. Format: functional. The method in brief: as §1

Regarding `N[S+]([O-])(=NC(=O)Nc1ccc(Cl)cc1)c1ccc(C(F)(F)F)cc1` (stereo unspecified), in data set [1], the inhibition entry was “Toxic”. This molecule came in with a Lethality in [2] of 100%. In addition, the IC50 in [3] stood at 15.2 µg/mL (≈ 40.2 µM).

Regarding `CN[S+]([O-])(=NC(=O)Nc1ccc(Cl)cc1)c1ccc(C)c(C)c1` (stereo unspecified), the inhibition in vivo at 25 mg/kg in data set [4] amounted to 98%. Moreover, inhibition in data set [3] was half-maximal at 16.2 µg/mL (≈ 46 µM) (IC50).

Regarding `Cc1ccc([S+](N)([O-])=NC(=O)Nc2ccc(Cl)cc2)cc1` (single isomer, unassigned; (-)), the Dose converted in [5] came out at 4.7%; in data set [9] it was 18%. Further, the Lethality in [6] is 60%. In data set [7], the Inhibition was 100%. The molecule also displayed an Activity in [8] of 0.58 µM. Moreover, in data set [10], testing at 75 mg/kg gave an inhibition in vivo of 100%.

On to `CN[S+]([O-])(=NC(=O)Nc1ccc(Cl)cc1)c1ccc(C)cc1` (stereo unspecified), for which 150 mg/kg produced 93% inhibition in vivo in [11]. In data set [8], the Activity is 1.2 µM. The same molecule yielded a concentration for half-maximal inhibition (IC50) in data set [3] of over 20 µg/mL.

As for `Cc1ccc([S+](N)([O-])=NC(=O)Nc2ccc(Cl)cc2)cc1C` (stereo unspecified), in data set [12], the inhibition in vivo at 4 mg/kg came out at 97%. Also, the IC50 in [3] is over 20 µg/mL.
